Laboratory results from ChEMBL document CHEMBL1124558, “Differential effects of a series of hydroxamic acid derivatives on 5-lipoxygenase and cyclooxygenase from neutrophils and 12-lipoxygenase from platelets and their in vivo effects on inflammation and anaphylaxis” (J Med Chem, 1989).

Assays:
[1] = target: Cyclooxygenase (Rattus norvegicus) (UniProt P35355+Q63921); test: Inhibition of Prostaglandin G/H synthase in rat polymorphonuclear leukocytes; type: cell-based; parameters: concentration or dose not given beside the values; conditions: concentration not given here
How it was run: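 Homogenate of glycogen-elicited rat peritoneal PMNs in 0.1 M Tris-HCl pH 8.2 with 10 μM NDGA, preincubated 5 min at 37 °C with compound (≤0.1% DMSO). [14C]arachidonic acid (8 μM) added with 4 mM glutathione and epinephrine; 10 min reaction. TxB2 and PGF2α separated by TLC and counted.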

[2] = target: T1, Polyunsaturated fatty acid 5-lipoxygenase (Rattus norvegicus) (UniProt P12527); test: In vitro inhibitory activity against polymorphonuclear leukocyte 5-lipoxygenase in rat cell at 1 uM
T1 sequence (whole entry): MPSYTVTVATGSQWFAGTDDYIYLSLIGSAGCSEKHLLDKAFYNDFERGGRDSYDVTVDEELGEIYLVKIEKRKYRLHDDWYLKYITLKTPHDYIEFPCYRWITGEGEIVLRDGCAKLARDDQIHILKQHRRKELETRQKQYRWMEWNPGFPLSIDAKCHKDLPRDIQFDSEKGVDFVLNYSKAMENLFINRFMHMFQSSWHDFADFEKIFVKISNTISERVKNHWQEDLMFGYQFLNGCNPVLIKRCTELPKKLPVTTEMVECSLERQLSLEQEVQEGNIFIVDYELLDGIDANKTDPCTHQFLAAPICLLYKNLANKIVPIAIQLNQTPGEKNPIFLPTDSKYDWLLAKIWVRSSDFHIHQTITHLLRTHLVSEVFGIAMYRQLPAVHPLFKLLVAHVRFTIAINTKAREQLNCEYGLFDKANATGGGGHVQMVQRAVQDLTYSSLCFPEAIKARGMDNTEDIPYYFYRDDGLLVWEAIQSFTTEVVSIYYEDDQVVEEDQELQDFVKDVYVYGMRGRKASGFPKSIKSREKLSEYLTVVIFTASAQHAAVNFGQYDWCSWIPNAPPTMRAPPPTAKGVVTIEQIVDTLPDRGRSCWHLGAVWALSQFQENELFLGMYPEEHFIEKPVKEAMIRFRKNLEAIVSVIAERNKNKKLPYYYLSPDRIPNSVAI
How it was run: (§1)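 Intact glycogen-elicited peritoneal PMNs pooled from 4–5 Sprague-Dawley rats (250 g), preincubated 5 min at 30 °C with compound in DMSO (≤0.1% final) plus 1 μM indomethacin. Challenge with [14C]arachidonic acid (4 μM) and A23187 (0.8 μM) for 3 min. Extraction, TLC, 5-HETE by scintillation counting.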

[3] = target: T2, Polyunsaturated fatty acid 5-lipoxygenase (Homo sapiens, UniProt P09917); test: In vitro inhibitory activity against polymorphonuclear leukocyte 5-lipoxygenase in human cell at 10 uM
T2 sequence (P09917 whole entry): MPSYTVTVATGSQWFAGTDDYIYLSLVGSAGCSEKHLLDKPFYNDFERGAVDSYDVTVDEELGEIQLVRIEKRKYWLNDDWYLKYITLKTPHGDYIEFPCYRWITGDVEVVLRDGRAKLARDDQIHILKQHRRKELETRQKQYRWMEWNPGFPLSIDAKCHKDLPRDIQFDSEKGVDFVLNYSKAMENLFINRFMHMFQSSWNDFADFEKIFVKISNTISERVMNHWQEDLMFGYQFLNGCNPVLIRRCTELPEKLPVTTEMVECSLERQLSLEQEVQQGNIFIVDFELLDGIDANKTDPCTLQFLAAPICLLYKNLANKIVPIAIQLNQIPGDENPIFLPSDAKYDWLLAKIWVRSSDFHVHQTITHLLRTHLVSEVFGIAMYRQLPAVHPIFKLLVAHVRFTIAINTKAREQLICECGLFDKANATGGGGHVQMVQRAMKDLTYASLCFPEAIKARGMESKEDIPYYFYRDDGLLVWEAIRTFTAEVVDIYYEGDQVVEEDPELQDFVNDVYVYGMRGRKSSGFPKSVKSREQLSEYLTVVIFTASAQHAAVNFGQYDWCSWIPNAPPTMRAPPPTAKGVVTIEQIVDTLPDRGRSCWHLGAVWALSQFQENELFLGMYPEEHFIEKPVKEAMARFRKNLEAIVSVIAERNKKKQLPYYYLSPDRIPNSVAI
How it was run: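 Human PMNs from venous blood of a healthy volunteer (EDTA) were purified by dextran sedimentation, a Percoll gradient and NH4Cl red-cell lysis (>90% pure). They were held in Ca/Mg PBS with 1 mg/mL glucose and 1 μM indomethacin, then challenged with A23187 (0.8 μM) and [14C]arachidonic acid (4 μM) for 3 min. 5-HETE was measured by TLC and scintillation counting.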

[4] = target: T3, Arachidonate 12-lipoxygenase (Rattus norvegicus) (UniProt Q02759); test: In vitro inhibitory activity against rat platelet 12-lipoxygenase at 30 uM
T3 sequence (whole entry): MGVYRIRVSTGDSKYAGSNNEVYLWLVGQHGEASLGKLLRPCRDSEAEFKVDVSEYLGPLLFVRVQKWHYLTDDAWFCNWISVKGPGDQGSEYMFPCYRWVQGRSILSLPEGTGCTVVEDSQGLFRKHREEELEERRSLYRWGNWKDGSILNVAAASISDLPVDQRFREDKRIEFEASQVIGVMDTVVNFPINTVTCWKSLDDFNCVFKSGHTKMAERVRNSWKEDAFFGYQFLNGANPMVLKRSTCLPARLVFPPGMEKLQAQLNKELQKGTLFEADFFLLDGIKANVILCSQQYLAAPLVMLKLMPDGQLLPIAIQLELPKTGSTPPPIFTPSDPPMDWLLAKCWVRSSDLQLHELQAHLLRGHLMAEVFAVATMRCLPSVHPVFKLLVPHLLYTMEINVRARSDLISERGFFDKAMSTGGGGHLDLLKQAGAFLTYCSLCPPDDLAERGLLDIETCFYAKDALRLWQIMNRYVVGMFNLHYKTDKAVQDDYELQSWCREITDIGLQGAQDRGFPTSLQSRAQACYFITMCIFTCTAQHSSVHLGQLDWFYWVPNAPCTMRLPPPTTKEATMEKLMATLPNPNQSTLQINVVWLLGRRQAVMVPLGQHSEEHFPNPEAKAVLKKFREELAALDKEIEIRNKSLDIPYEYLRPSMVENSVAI
How it was run: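 Cell-free cytosolic 12-lipoxygenase from Sprague-Dawley rat platelets (0.4 mg/mL), preincubated 5 min at 30 °C with compound in DMSO (≤0.1% final), 25 mM Tris pH 7.4, 1 μM indomethacin, 100 μM glutathione; reaction started with 6 μM [14C]arachidonic acid and quenched with citric acid/NDGA after 3 min. 12-HETE isolated by TLC and counted by scintillation; % inhibition, duplicate.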

[5] = target: 12-lipoxygenase (Rattus norvegicus, UniProt F1LQ70); test: In vitro inhibitory activity against rat platelet 12-lipoxygenase
[6] = system: Mus musculus; test: In vivo inhibition of mouse ear inflammation; type: functional; parameters: concentration or dose not given beside the values
How it was run: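 Compound or ethanol vehicle applied topically to one ear of male DBA/2J mice 60 min before arachidonic acid (2 mg/ear). […] Groups of 5 mice.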

[7] = system: Cavia porcellus; test: In vivo inhibitory activity against guinea pig systemic anaphylaxis when administered a compound dose (200 mg/kg) perorally; type: functional; conditions: po
How it was run: (§2)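 Male Hartley guinea pigs sensitised ip with ovalbumin (2.7 mg/kg) plus LPS adjuvant, then challenged 2 weeks later with 1% ovalbumin aerosol for 30 s. Pretreated with pyrilamine, indomethacin and propranolol 20 min before challenge. Compound given in PEG 400 1 h before challenge.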

[8] = target: T2, Polyunsaturated fatty acid 5-lipoxygenase; test: In vitro inhibition of polymorphonuclear leukocyte derived human 5-lipoxygenase
How it was run: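 PMNs from venous blood of healthy volunteers, isolated by dextran sedimentation and Percoll gradient (>90% pure) and held in Ca/Mg PBS with 1 mg/mL glucose and 1 μM indomethacin. Challenged with calcium ionophore and [14C]arachidonic acid for 3 min. 5-HETE measured by TLC and scintillation counting; IC50 read graphically.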

[9] = system: Cavia porcellus; test: In vivo inhibitory activity against guinea pig systemic anaphylaxis when administered a compound dose (50 mg/kg) perorally; type: functional; conditions: po; how it was run: as §2
[10] = system: Cavia porcellus; test: In vivo inhibitory activity against guinea pig systemic anaphylaxis when administered a compound dose (10 mg/kg) intravenously; type: functional; conditions: iv
[11] = target: T4, Polyunsaturated fatty acid 5-lipoxygenase (Rattus norvegicus, UniProt P12527); test: In vitro inhibition of rat polymorphonuclear leukocyte 5-lipoxygenase; how it was run: as §1
T4 sequence (P12527 whole entry): T1 sequence (whole entry)

12-lipoxygenase, sequence (F1LQ70 whole entry, looked up): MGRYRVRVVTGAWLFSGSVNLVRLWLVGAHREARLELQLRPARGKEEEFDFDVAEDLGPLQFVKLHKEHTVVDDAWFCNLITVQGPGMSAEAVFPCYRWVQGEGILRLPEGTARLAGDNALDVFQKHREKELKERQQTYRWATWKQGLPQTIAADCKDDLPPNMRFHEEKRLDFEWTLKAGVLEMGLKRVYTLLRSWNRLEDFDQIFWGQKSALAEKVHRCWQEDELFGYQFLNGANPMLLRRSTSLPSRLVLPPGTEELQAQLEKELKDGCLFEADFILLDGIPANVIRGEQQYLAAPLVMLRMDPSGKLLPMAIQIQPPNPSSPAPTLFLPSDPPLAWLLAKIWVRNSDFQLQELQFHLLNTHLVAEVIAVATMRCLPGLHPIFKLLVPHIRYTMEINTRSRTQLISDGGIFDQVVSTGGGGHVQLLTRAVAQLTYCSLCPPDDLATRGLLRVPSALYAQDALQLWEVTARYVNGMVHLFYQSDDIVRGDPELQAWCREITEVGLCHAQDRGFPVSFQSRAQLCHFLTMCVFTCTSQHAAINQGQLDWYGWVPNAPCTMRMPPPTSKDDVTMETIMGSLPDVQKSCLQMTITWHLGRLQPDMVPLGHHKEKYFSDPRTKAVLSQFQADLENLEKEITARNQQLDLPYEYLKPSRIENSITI

Row | SMILES | inhibition [1] [%] | inhibition [2] [%] | Inhibition [3] [%] | inhibition [4] [%] | Ki [5] [µM] | Inhibition [6] [%] | inhibition in vivo at 200 mg/kg [7] [%] | IC50 [8] [µM] | inhibition in vivo at 50 mg/kg [9] [%] | inhibition in vivo at 10 mg/kg [10] [%] | IC50 [11] [µM]
1 | O=C(/C=C/c1ccc(OCc2ccccc2)cc1)N(O)CCc1ccccc1 | < 10 | 24 | < 10 | 3 | – | – | – | – | – | – | –
2 | O=C(Cc1ccc(OCc2ccccc2)cc1)N(O)CCc1ccccc1 | < 10 | – | – | – | 1.6 | 39 | 17 | – | – | – | –
3 | O=C(CCCc1ccccc1)N(O)CCc1ccccc1 | 44 | – | – | – | – | 56 | – | 0.18 | 17 | 50 | 0.3
